According to ChEMBL document CHEMBL1139056, “3D-QSAR design of novel antiepileptic sulfamides” (2007):
The source made the active and inactive calls. No cut-off for these calls is given here.

Legend:
[1] = system: Mus musculus; assay: Anticonvulsant activity in ip dosed Albino mouse by MES test; type: functional
Outline: (§1)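 Albino mice of matched age and weight, 12-h light/dark cycle, free food and water. Compound given ip in 30% PEG 400 and 10% water, 0.01 ml/g body weight. MES test by NIH antiepileptic drug development program standard procedures. ED50 from groups of six mice at several doses at time of peak effect; Litchfield–Wilcoxon with 95% confidence intervals.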

[2] = system: Mus musculus; assay: Anticonvulsant activity in ip dosed Albino mouse by PTZ test; type: functional, organism-based
Outline: (§2)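 Mice of matched age and weight, 12-h light/dark cycle, food and water ad libitum. Dosing ip in 30% PEG 400 and 10% water at 0.01 ml/g body weight. PIC and PTZ seizure tests run by NIH antiepileptic drug development program standard procedures.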

[3] = system: Mus musculus; assay: Anticonvulsant activity in ip dosed Albino mouse by PIC test; type: functional, organism-based; outline: as §2
[4] = system: Mus musculus; assay: Anticonvulsant activity in ip dosed Albino mouse assessed as time of peak effect by MES test; type: functional; outline: as §1

SMILES	Activity [1]	Activity [2]	Activity [3]	ED50 [1] [µmol/kg]	Activity [4] [h]
O=S(=O)(N1CCOCC1)N1CCOCC1	inactive	inactive	inactive		
O=S(=O)(NC1CCCCC1)NC1CCCCC1		inactive		151	0.5
O=S(=O)(NC1CC1)NC1CC1	inactive	inactive	inactive		
CCCCNS(=O)(=O)NCCCC [BUTYL(BUTYLSULFAMOYL)AMINE]		inactive	inactive	295	2
O=S(=O)(NCc1ccccc1)NCc1ccccc1 [BENZYL(BENZYLSULFAMOYL)AMINE]		inactive	inactive	238	2
